From PubChem
A selection: hits, their analogues and other compounds. The true share with any hit is near 1.8%.
CHRM5 antagonist – CHRM5 antagonism in calcium assay | P08912 | CHO-hM5 cells, Fluo-8 calcium fluorescence, ACh EC80 | inhibition, % at 3 µM | 0.59% of 360,000 active;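 active = inhibition above a per-plate cutoff, the mean of that plate's test compounds plus 3 SD, cut at about 27% in these data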;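 also: 0% = acetylcholine EC80 with DMSO and 100% = DMSO without agonist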
Target sequence (P08912 whole entry, looked up): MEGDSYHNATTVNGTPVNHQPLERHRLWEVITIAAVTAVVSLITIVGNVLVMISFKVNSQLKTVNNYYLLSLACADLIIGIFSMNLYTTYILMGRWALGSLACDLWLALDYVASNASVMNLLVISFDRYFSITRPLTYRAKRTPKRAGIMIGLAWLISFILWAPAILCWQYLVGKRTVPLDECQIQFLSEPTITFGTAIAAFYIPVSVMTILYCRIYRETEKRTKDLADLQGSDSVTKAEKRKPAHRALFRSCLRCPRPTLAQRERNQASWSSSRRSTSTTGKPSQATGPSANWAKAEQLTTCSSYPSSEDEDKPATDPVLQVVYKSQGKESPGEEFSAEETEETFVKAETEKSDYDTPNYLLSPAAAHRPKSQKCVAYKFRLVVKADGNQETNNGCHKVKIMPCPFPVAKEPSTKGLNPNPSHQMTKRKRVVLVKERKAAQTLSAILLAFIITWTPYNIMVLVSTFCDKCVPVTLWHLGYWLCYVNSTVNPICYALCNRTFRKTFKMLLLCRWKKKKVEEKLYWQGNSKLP
CHRM5 agonist – CHRM5 agonism in calcium assay | activation, % at 3 µM | 0.19% of 360,000 active | P08912 | CHO-K1 hM5 cells, Fluo-8 calcium fluorescence; 0% DMSO wells, 100% maximal acetylcholine response;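 active = activation above the run's mean over test compounds plus 3 SD, cut at about 23% in these data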;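 also: signal is peak over basal fluorescence ratio across the kinetic read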
M4 antag – CHRM4 antagonism in calcium assay; P08173; CHO-hM4 cells, ACh EC80, Fluo-8 calcium fluorescence; inhibition, % at 3 µM; 0.73% of 360,000 active;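 active = inhibition above its plate's cutoff, the mean inhibition of sample wells plus 3 SD, cut at about 27% in these data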;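 also: 0% = acetylcholine EC80 with DMSO and 100% = DMSO without agonist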
M5 PAM – positive allosteric modulators of human muscarinic M5 receptor. AID 624038. CHO-K1 hM5, Fluo-8 calcium, ACh EC20 PAM; 0% = ACh EC20, 100% = ACh EC100. activation, % at 3 µM. 0.3% of 360,000 active;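 active = activation above the run cutoff, the mean activation of all test compounds plus 3 SD, cut at about 18% in these data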
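Measured by: Fluo-8 calcium fluorescence; material: human M5 receptor in CHO-K1 cells; schedule: Post-acetylcholine fluorescence recording 140 s; benchmarks: low control EC20 acetylcholine (0%), high control EC100 acetylcholine (100%); read-out: Max/basal fluorescence ratio as % of EC20–EC100 ACh window; compound: single dose, 3 µM nominal final test concentration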
M4 ag – agonists of human muscarinic M4 receptor (CHRM4). CHO-K1 hM4/Gqi5, Fluo-8 calcium fluorescence; vehicle 0%, full acetylcholine response 100%. activation, % at 3 µM. 0.14% of 360,000 active. AID 624127;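 active = activation above the run mean over all test wells plus 3 SD, cut at about 32% in these data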;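 also: peak over basal fluorescence ratio per well then scaled between controls; 0% = DMSO wells and 100% = acetylcholine at EC100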
M4 PAM – potentiates acetylcholine response at human M4 receptor | P08173 | CHO-K1 hM4/Gqi5, Fluo-8 calcium fluorescence, ACh EC20; 0% = ACh EC20, 100% = maximal ACh | activation, % at 3 µM | 0.4% of 360,000 active;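 active = activation above its plate's cutoff, the mean activation of sample wells plus 3 SD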
The depositor's hits bear a star.

SMILES | CHRM5 antagonist | CHRM5 agonist | M4 antag | M5 PAM | M4 ag | M4 PAM
CCNC(=O)C1CCCN(C(=O)c2ccccc2)CC1 (stereo not given) | 5.7 | 0.7 | 2.4 | -10.1 | 0.2 | -1.6
CC(=O)c1cccc(OCC(=O)N(C)CC(=O)NCc2ccco2)c1 | 4.1 | 1.9 | -26.7 | -1.3 | 1.4 | 14.2
Cc1ccc(NC(=S)NC2CCSc3ccccc32)cc1 (stereo not given) | 49.3* | -5.3 | 75.3* | -17.7 | 9.6 | -21.5
CCN(CC)CCNC(=O)c1ccc(N)cc1 | -6.2 | -0.6 | 29.4* | 0.8 | 0.1 | -13.1
CC(=O)N1CCc2cc(S(=O)(=O)NC(CC(C)C)C(=O)N3CCc4ccccc4C3)ccc21 (stereo not given) | 1.4 | -5.1 | 29.1* | -2.7 | 1.5 | 32.4*
CCOc1ccccc1C(=O)Oc1cc(C)[nH]c(=O)c1[N+](=O)[O-] | 2.9 | 2.0 | -5.8 | -5.8 | -0.6 | -2.7
O=C(Nc1nnc(-c2cccs2)o1)c1cccc(C(F)(F)F)c1 | 4.1 | 15.1 | -3.7 | -16.0 | 65.5* | -2.6
CO/N=C/c1ccc(N2CCN(C(=O)c3ccc(Cl)cc3Cl)CC2)c([N+](=O)[O-])c1 | 23.4 | 18.0 | 40.4* | -15.6 | 31.2 | -30.0
COc1ccc(C)cc1NC(=O)CCN1CC(C)OC(C)C1 (stereo not given) | 0.1 | -0.7 | -7.2 | 12.2 | 2.4 | 20.4*
O=c1nc2n(c3ccc(Br)cc13)CCS2 | 0.6 | -5.0 | 32.9* | 4.6 | 3.6 | 21.2
CCOc1ccc(CCN2C(=S)N([C@@H](Cc3ccc(O)cc3)CN3CCC[C@@H]3CN3C(=S)NC[C@@H]3CC(C)C)C[C@@H]2Cc2ccccc2)cc1 | -2.8 | -3.7 | -12.3 | -0.4 | 1.8 | 23.0*
O=C(COc1ccccc1)Nc1ccc(-c2ccc(N3CCOCC3)nn2)cc1 | 4.1 | -0.3 | -8.5 | -1.7 | 6.3 | -2.4
CN(C)C1(CNC(=O)C2CCN(S(=O)(=O)c3cccc(C(F)(F)F)c3)CC2)CCCCC1 | -0.6 | -3.1 | -8.9 | -6.1 | 1.4 | 0.1
CN(C)c1ncnc2c1C(c1ccccc1)C(C)(C)O2 (stereo not given) | 5.8 | -1.9 | -2.0 | 0.9 | 0.6 | 1.8
COc1ccc(NC(=O)C2CCCN(c3nn4c(=O)cc(C)nc4s3)C2)c(OC)c1 (stereo not given) | -18.5 | -5.9 | -9.2 | -0.1 | 2.4 | -2.7
Cc1ccc(C(=O)Nc2ncc([N+](=O)[O-])s2)cc1 | 31.6* | 2.4 | 5.1 | -18.7 | 15.3 | -6.3
CCCc1nc2c3ccccc3ccn2c1Cc1cccc(F)c1 | 46.7* | -7.8 | 57.1* | -22.4 | -0.6 | -16.8
COc1cccc(C(=O)N2CCC(CCC(=O)Nc3cccc(C)c3)CC2)c1 | 3.5 | 0.3 | -1.6 | -2.1 | 2.7 | -1.1
CC(C)C[C@H](NC(=O)OC(C)(C)C)c1nnc(SCc2ccccc2)o1 | 0.5 | -5.0 | -1.0 | -0.3 | -3.5 | -3.4
COC(=O)c1ccc2nc(-c3ccc(F)cc3)c(Cc3cccc(F)c3)n2c1 | 35.9* | -5.5 | 5.8 | -23.6 | 3.6 | -10.4
CN(C(=O)c1ccccn1)C1(C(=O)NC2CCCCC2)CCCCC1 | 6.4 | -9.0 | -3.9 | 16.7 | -0.7 | -2.4
Cc1ccc(-c2nc3ccc(Br)cn3c2Cc2cccc(Cl)c2)cc1 | 0.2 | 1.6 | -3.5 | -0.1 | 0.8 | -5.3
O=C(NCc1ccc(F)cc1)NC(=O)c1ccc(Cl)cc1 | 6.9 | -4.0 | 4.8 | -2.7 | 0.8 | 5.6
CCc1ccc(OCCCCN(C)Cc2ccccc2)cc1 | 17.9 | -15.1 | 29.6* | -5.8 | 1.1 | -15.7
COc1ccc(-c2csc(NC(C)=O)n2)cc1OC | 2.6 | -1.9 | -1.2 | -2.3 | 0.9 | 1.7
SMILES | CHRM5 antagonist | CHRM5 agonist | M4 antag | M5 PAM | M4 ag | M4 PAM
O=C(N/C(=C/c1cccnc1)C(=O)N1CCOCC1)c1ccccc1 | 4.6 | -3.0 | -7.5 | 2.1 | 1.0 | 21.0*
COc1cc(CSc2nnnn2-c2ccc(C)cc2)cc(OC)c1OC | 30.8* | 2.1 | 17.1 | -18.7 | 12.9 | -8.1
Cc1sc2ncnc(N3CCN(CCOc4ccc(Cl)cc4)CC3)c2c1C | 32.2* | 2.9 | 11.3 | -25.1 | 12.1 | 0.2
CCOc1ccc(S(=O)(=O)N2CCC(C(=O)N3CCCCCC3)CC2)cc1C | -15.3 | 14.9 | -8.5 | 50.1* | 3.6 | 2.7
COc1cc(CNS(=O)(=O)c2ccc3c(c2)CC(C)N3C(C)=O)cc(OC)c1OC (stereo not given) | -15.2 | -1.7 | -12.7 | -0.1 | 1.3 | 8.2
NC1=NC(=O)C(Cc2ccc(F)cc2)S1 (stereo not given) | -0.8 | 1.1 | -5.7 | 1.5 | 0.6 | 3.4
Cc1cnc(C(=O)OCC(=O)N2c3ccccc3NC(=O)C2(C)C)cn1 | 1.6 | -0.7 | 1.0 | 3.0 | 0.6 | -0.6
O=C1NC(=Nc2ccccc2Cl)S/C1=C\c1cc([N+](=O)[O-])ccc1O | 12.3 | 31.5* | -5.6 | -3.2 | 8.9 | -11.6
CCOc1ccc(NC(=O)Cn2nc(C(N)=O)c3ccccc3c2=O)cc1S(=O)(=O)N1CCCC1 | 10.1 | -1.9 | -16.6 | 1.9 | 0.1 | 22.9*
Cc1cccc(CCNS(=O)(=O)c2ccc3c(c2)NC(=O)C(C)S3)c1 (stereo not given) | 1.6 | 0.8 | -6.0 | 0.1 | 4.6 | 6.2
CC(C)/C=C/C(=O)N1CCC(N2CCC(C(=O)NCC3CCCO3)CC2)CC1 (stereo not given) | -5.1 | -0.2 | -4.4 | 2.3 | 0.0 | 5.6
COC(=O)C1CCN(c2cc(Cl)nc(N)n2)CC1 | 5.5 | 0.9 | -9.8 | -3.9 | 0.2 | -0.6
O=C(Nc1cccc(Br)c1)c1ccc2c(c1)SC1=NS(=O)(=O)CCN12 | -0.1 | 0.6 | -5.0 | 4.8 | 0.7 | 22.6*
O=C(c1cc2sccc2n1Cc1ccccc1)N1CCN(c2nc3ccccc3s2)CC1 | 15.3 | -1.2 | 26.8* | -10.1 | 3.5 | -9.6
Nc1sccc1C(=O)NCCN1CCOCC1 | 5.8 | 3.5 | 7.3 | 7.8 | 0.4 | 2.6
CCOC(=O)[C@H]1[C@H]2COc3ccccc3[C@@H]2N2C(=O)c3cc(OC)c(OC)cc3NC(=O)[C@@]12C | 10.6 | 0.2 | 35.1* | 1.1 | 1.4 | -3.3
O=C(CC1SCCNC1=O)Nc1cccc(C(F)(F)F)c1 (stereo not given) | -1.8 | 0.0 | -5.0 | 1.7 | 2.9 | 32.4*
Cc1cccc(C2(c3cccc(C)c3)CC2C(=O)Nc2ccc([N+](=O)[O-])cc2O)c1 (stereo not given) | 32.8* | 2.0 | 27.2* | -21.4 | 6.8 | -13.1
